Results published in ChEMBL document CHEMBL1140213, “Synthesis and structure-activity relationship studies of 2-(N-substituted)-aminobenzimidazoles as potent negative gating modulators ofsmall conductance Ca2+-activated K+ channels” (J Med Chem, 2008).
Activity calls are given as the source filed them. No cut-off for these calls is given here.

Key:
[1] = target: Small conductance calcium-activated potassium channel protein 3 (Rattus norvegicus, UniProt P70605); experiment: (§1) Inhibition of Wistar rat recombinant SK3 channel expressed in HEK293 cells by whole cell patch clamp technique; type: cell-based
Procedure, shortened: (§2)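 Whole-cell patch clamp on HEK293 cells stably expressing rat SK3. Extracellular solution contains 4 mM K+. Pipette Ca2+ is buffered at 400 nM. Kd comes from single-concentration kinetics experiments (n = independent experiments), reported as mean ± SEM.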

[2] = target: Small conductance calcium-activated potassium channel protein 2 (Homo sapiens, UniProt Q9H2S1); experiment: Inhibition of human SK2 channel by inside-out patch clamp technique
[3] = target: T1, Small conductance calcium-activated potassium channel protein 3 (Homo sapiens, UniProt Q9UGI6); experiment: Inhibition of wild type human SK3 channel expressed in HEK293 cells assessed as Ca2+ sensitivity by inside-out patch clamp technique; type: cell-based
Procedure, shortened: (§3)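 Inside-out patches from HEK293 cells transiently transfected (lipofectamine) with hSK3 or hSK3(Q493A;D495A), recorded 2-4 days after transfection. Patches are exposed to a series of Ca2+-buffered solutions. Currents are normalized to the current induced by 10 µM Ca2+, and Hill fits give EC50(Ca2+) and nH. Mean ± SEM.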

[4] = target: T1, Small conductance calcium-activated potassium channel protein 3; experiment: Inhibition of human SK3 channel expressed in HEK293 cells assessed as Ca2+ induced current after drug wash out by whole cell patch clamp technique in presence of bicuculline methobromide; type: cell-based
Procedure, shortened: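 Whole-cell SK3 current is measured every 5 s at 0 mV from voltage ramps (-120 to +30 mV). Pipette Ca2+ is buffered at 400 nM. Inhibition is followed to steady state (about 5 min) and then washed out. Bicuculline methobromide (100 µM) is applied for 20 s during the wash. Kd is fitted from the kinetics.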

[5] = target: Small conductance calcium-activated potassium channel protein 1 (Homo sapiens, UniProt Q92952); experiment: Inhibition of human SK1 channel by inside-out patch clamp technique
[6] = target: T1, Small conductance calcium-activated potassium channel protein 3; experiment: Inhibition of human SK3 channel by inside-out patch clamp technique
[7] = Inhibition of human SK3 channel Q493A;D495A mutant expressed in HEK293 cells assessed as Ca2+ sensitivity by inside-out patch clamp technique; type: cell-based; procedure, shortened: as §3
[8] = target: T1, Small conductance calcium-activated potassium channel protein 3; experiment: Inhibition of wild type human SK3 channel expressed in HEK293 cells at 300 nM by whole cell assay; type: cell-based
HEK293 = experiment: Inhibition of human SK3 channel Q493A;D495A mutant expressed in HEK293 cells at 300 nM by whole cell assay; type: cell-based
[9] = Inhibition of human SK3 channel Q493A;D495A mutant expressed in HEK293 cells; type: cell-based
[10] = target: T1, Small conductance calcium-activated potassium channel protein 3; experiment: Inhibition of wild type human SK3 channel expressed in HEK293 cells; type: cell-based
[11] = target: Small conductance calcium-activated potassium channel protein 3 (Rattus norvegicus) (UniProt P70605); experiment: as §1; type: cell-based; procedure, shortened: as §2
Sequence of Small conductance calcium-activated potassium channel protein 3 (Rattus norvegicus) (P70605 whole entry): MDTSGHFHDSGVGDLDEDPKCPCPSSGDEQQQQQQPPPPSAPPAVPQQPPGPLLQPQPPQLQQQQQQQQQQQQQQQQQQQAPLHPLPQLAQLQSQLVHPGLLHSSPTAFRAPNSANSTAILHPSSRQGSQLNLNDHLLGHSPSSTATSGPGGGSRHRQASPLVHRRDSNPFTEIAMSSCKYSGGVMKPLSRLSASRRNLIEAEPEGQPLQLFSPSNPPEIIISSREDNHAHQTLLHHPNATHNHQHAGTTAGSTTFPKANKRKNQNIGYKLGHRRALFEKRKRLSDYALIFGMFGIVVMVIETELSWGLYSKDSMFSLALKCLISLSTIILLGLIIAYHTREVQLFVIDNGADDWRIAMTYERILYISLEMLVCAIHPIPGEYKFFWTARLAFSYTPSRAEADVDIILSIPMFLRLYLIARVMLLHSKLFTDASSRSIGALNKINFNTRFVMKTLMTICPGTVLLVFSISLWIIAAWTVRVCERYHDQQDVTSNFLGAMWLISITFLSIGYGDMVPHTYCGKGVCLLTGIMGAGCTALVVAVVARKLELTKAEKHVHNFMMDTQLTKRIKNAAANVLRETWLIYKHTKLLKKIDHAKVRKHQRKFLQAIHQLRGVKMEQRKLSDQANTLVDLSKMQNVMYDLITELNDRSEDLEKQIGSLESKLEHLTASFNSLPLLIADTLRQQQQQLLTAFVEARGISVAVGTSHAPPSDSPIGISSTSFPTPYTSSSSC

T1 sequence (Q9UGI6 whole entry): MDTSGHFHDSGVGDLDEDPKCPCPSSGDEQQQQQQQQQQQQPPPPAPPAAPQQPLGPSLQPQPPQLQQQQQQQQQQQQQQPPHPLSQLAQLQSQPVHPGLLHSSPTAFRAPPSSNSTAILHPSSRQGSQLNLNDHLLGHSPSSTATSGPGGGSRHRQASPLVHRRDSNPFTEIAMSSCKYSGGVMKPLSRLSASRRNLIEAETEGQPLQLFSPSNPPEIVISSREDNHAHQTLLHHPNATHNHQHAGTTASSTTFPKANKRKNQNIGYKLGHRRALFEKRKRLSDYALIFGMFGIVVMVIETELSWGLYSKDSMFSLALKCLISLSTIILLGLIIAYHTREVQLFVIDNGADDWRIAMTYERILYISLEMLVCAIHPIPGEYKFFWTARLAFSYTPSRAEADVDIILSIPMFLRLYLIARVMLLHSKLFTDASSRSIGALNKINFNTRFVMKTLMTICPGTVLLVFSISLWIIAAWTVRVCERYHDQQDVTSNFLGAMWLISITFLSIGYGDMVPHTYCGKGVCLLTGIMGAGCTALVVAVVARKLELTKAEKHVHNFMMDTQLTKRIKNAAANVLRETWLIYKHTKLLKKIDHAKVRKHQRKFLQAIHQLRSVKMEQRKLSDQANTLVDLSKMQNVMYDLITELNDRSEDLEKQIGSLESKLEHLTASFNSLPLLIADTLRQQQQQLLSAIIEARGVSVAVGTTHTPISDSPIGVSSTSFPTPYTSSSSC
Sequence of Small conductance calcium-activated potassium channel protein 3 (Rattus norvegicus, UniProt P70605) (P70605 whole entry): as the sequence (P70605 whole entry) above
Sequence of Small conductance calcium-activated potassium channel protein 2 (Q9H2S1 whole entry): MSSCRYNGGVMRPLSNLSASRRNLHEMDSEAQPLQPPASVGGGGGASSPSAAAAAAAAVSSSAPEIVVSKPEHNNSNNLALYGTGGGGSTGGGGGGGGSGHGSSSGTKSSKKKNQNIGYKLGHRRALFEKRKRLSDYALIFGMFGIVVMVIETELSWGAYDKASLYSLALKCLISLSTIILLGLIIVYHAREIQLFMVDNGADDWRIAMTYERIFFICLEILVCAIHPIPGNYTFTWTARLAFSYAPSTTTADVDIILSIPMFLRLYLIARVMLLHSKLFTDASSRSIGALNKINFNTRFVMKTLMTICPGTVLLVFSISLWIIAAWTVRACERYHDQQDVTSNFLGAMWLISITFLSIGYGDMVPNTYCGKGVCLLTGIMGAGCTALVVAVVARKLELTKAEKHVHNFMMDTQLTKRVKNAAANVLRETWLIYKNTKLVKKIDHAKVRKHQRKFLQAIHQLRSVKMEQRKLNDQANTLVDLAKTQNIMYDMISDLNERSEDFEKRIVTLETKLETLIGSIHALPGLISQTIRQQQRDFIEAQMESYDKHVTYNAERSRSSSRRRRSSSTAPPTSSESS
Sequence of Small conductance calcium-activated potassium channel protein 1 (Q92952 whole entry): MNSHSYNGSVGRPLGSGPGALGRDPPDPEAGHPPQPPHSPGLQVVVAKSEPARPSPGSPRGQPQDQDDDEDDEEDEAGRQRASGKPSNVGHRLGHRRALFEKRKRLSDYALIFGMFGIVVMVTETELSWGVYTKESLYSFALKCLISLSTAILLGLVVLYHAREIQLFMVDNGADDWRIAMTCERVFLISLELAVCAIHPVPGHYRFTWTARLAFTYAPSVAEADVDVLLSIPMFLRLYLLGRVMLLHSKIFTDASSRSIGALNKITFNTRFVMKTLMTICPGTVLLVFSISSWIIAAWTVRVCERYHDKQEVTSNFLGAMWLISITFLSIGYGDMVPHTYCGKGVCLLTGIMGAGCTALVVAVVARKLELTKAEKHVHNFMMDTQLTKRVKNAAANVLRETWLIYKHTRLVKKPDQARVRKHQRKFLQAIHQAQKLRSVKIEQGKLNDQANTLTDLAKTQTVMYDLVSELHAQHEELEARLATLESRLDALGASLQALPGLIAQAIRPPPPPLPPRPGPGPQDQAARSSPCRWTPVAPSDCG

SMILES	Kd [1] [nM]	further results
c1ccc2c(c1)CC(Nc1nc3ccccc3[nH]1)C2	1700	
c1ccc2c(c1)CCC2Nc1nc2ccccc2[nH]1 (stereo not given)	790	
c1ccc2c(c1)CCCC2Nc1nc2ccccc2[nH]1 (stereo not given)	130	
COc1ccc(CC2c3cc(OC)c(OC)cc3CC[N+]2(C)CCC(=O)OCCCCCOC(=O)CC[N+]2(C)CCc3cc(OC)c(OC)cc3C2Cc2ccc(OC)c(OC)c2)cc1OC (stereo not given) [ATRACURIUM]	6400	
c1ccc2c(c1)c1cc[n+]2CCCCC[n+]2ccc(c3ccccc32)NCCCCCN1	0.43	
c1ccc2c(c1)CCC(Nc1nc3ccccc3[nH]1)C2 (stereo not given)	2000	
Clc1ccc2c(c1)C(Nc1nc3ccccc3[nH]1)CCC2 (stereo not given)	17	
Clc1ccc2c(c1)CCCC2Nc1nc2ccccc2[nH]1 (stereo not given)	120	
c1ccc2[nH]c(NC3CCCc4ccncc43)nc2c1 (stereo not given)	6500	
c1ccc(C2CCCN2c2nc3ccccc3[nH]2)cc1 (stereo not given)	1600	
COc1cc2c3cc1Oc1cc(ccc1O)C[C@@H]1c4c(cc(OC)c(O)c4Oc4ccc(cc4)C[C@@H]3N(C)CC2)CC[N+]1(C)C	16000	
c1cc2cc(c1)C[n+]1ccc(c3ccccc31)NCc1ccc(cc1)CNc1cc[n+](c3ccccc13)C2	2.7	
c1ccc2[nH]c(NC3CCCc4sccc43)nc2c1 (stereo not given)	540	
Brc1ccc2c(c1)C(Nc1nc3ccccc3[nH]1)CCC2 (stereo not given)	11	
CC1CCc2ccccc2C1Nc1nc2ccccc2[nH]1 (stereo not given)	170	
Clc1cc2c(cc1Cl)C(Nc1nc3ccccc3[nH]1)CCC2 (stereo not given)	9.1	Kd [2]: 47 nM; EC50 [3]: 1810 nM; Kd [4]: 7.8 nM; Kd [5]: 54 nM; Kd [6]: 60 nM
c1ccc(CCc2nc3ccccc3[nH]2)cc1	> 10000	
CCn1c(=O)[nH]c2ccccc21		Activity [11]: Active
c1ccc(C2CCCCN2c2nc3ccccc3[nH]2)cc1 (stereo not given)	750	
Clc1ccc(CNc2nc3ccccc3[nH]2)cc1	640	
CC(=O)O[C@H]1C[C@@H]2CC[C@@H]3[C@H](CC[C@@]4(C)[C@H]3CC[C@H]([N+]3(C)CCCCC3)[C@@H]4OC(C)=O)[C@@]2(C)C[C@@H]1[N+]1(C)CCCCC1 [PENUCURONIUM]	21000	
Cc1cc(NC2CCCCC2)nc(-n2nc(C)cc2C)n1		Activity [11]: Active
Clc1cccc2c1C(Nc1nc3ccccc3[nH]1)CCC2 (stereo not given)	27	
O=C1Nc2c(ccc(Cl)c2Cl)/C1=N\O		Activity [11]: Active
c1ccc2c(c1)SCCC2Nc1nc2ccccc2[nH]1 (stereo not given)	130	
c1ccc2c(c1)OCCC2Nc1nc2ccccc2[nH]1 (stereo not given)	> 10000	
C[N+]1(C)CCc2cc3c(cc2[C@H]1[C@@H]1OC(=O)c2c1ccc1c2OCO1)OCO3		IC50 [1]: 7000 nM

The next lines start with results.

Kd [1] [nM]	SMILES	further results
200	Clc1ccc(CNc2nc3ccccc3[nH]2)cc1Cl	
> 10000	O=C(Nc1nc2ccccc2[nH]1)c1ccc(Cl)cc1	
600	c1ccc(-c2ccc3c(c2)C(Nc2nc4ccccc4[nH]2)CCC3)cc1 (stereo not given)	
32	CC1CCC(Nc2nc3ccccc3[nH]2)c2ccccc21 (stereo not given)	
44	Clc1cccc2c1CCCC2Nc1nc2ccccc2[nH]1 (stereo not given)	
590	c1ccc2c(c1)CCCCC2Nc1nc2ccccc2[nH]1 (stereo not given)	
20	Cc1ccc2c(c1)C(Nc1nc3ccccc3[nH]1)CCC2 (stereo not given)	
180	Cc1cc(N)c2ccccc2[n+]1CCCCCCCCCC[n+]1c(C)cc(N)c2ccccc21 [DEQUALINIUM CHLORIDE]	
31	c1ccc2c3c(ccc2c1)CCCC3Nc1nc2ccccc2[nH]1 (stereo not given)	
14000	c1ccc2c(c1)CCN(c1nc3ccccc3[nH]1)C2	
34	Fc1ccc2c(c1)C(Nc1nc3ccccc3[nH]1)CCC2 (stereo not given)	
33	Cc1cc(C)c2c(c1)C(Nc1nc3ccccc3[nH]1)CCC2 (stereo not given)	
450	c1ccc2c(c1)CCC[C@@H]2Nc1nc2ccccc2[nH]1	
77	c1ccc2c(c1)CCC[C@H]2Nc1nc2ccccc2[nH]1	EC50 [7]: 440 nM; EC50 [3]: 400 nM; inhibition [8]: 75%; inhibition (HEK293): 45%; Kd [9]: 430 nM; Kd [10]: 100 nM
2600	COc1ccc(C[C@H]2c3cc(OC)c(OC)cc3CC[N+]2(C)C)cc1OC [LAUDANOSINE METHIODIDE]	
61	COc1ccc2c(c1)C(Nc1nc3ccccc3[nH]1)CCC2 (stereo not given)	
2700	c1ccc(CNc2nc3ccccc3[nH]2)cc1	
